This note sets out measurements from ChEMBL document CHEMBL3112564, “Identification of clinically viable quinolinol inhibitors of botulinum neurotoxin A light chain” (J Med Chem, 2014).

Values after ≈ are worked out from the molar mass of the structure shown.

Usually IC50 stands for the concentration that gives 50% inhibition. A low value points to higher potency. As a reminder, the thermodynamic solubility is the concentration in solution at equilibrium with solid.

For data set [1], the target named is Botulinum neurotoxin type A (Clostridium botulinum, UniProt P0DPI0).
The test system of data set [2] is Plasma. The data set can be described thus: Half life in human plasma at 1 uM by LC-MS/MS analysis. The class given is ADME, cell-free. Summed up:
(§1)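 Compound at 1.0 μM was incubated in plasma at 37 °C and sampled at 0, 1, 3, 5 and 24 h. Proteins were precipitated with cold acetonitrile containing internal standard, and samples were analysed by LC–MS/MS for percent remaining. Half-life came from regression analysis.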

A short description of data set [3]: Aqueous solubility of the compound at pH 1 after 24 hrs by shake flask method. Type of data set: physicochemical. The procedure, abridged: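 Miniaturized shake-flask method: analyte at 1.0 mM in aqueous solution at pH 1.0 or 6.8, shaken gently (600 rpm) in a syringeless filter at room temperature for 24 h. Filtrate was collected after a further 30 min, diluted in 50:50 MeCN/water with 0.1% formic acid, and analysed by LC–MS/MS. Calibration range was 0.05–12.5 μM at pH 6.8 and 5.0–25000 μM at pH 1.0.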

The subject of data set [4] is Plasma. The data set can be described thus: Metabolic stability in Sprague-Dawley rat plasma assessed as compound remaining at 1 uM measured at 3 hrs by LC-MS/MS analysis. The class given is ADME, cell-free. The procedure, abridged:
as §1

The subject of data set [5] is Plasma. The data set can be described thus: Metabolic stability in human plasma assessed as compound remaining at 1 uM measured at 3 hrs by LC-MS/MS analysis. The class given is ADME, cell-free. Summed up: as §1
Data set [6] has as its system Liver microsome. The data set can be described thus: Half life in human liver microsomes at 1 uM by reversed phase LC/MS analysis. Type of data set: ADME. Summed up: (§2)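 Liver microsomes were from humans (pooled from 10 male donors) or male Sprague–Dawley rats aged 8–10 weeks. Incubations used 0.125 mg/mL total protein and 1.0 μM drug at 37 °C, sampled at 0, 5, 15, 30 and 60 min. Parent-to-product transitions were read by reversed-phase LC with triple quadrupole MS, and % remaining was taken relative to time zero. t1/2 = −ln(2)/k, with k from log–linear regression.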
(In general: Liver microsomes are vesicles of endoplasmic reticulum, rich in cytochrome P450 enzymes.)

The subject of data set [7] is Liver microsome. The data set can be described thus: Drug metabolism in human liver microsomes assessed as metabolic rate at 1 uM by reversed phase LC/MS analysis. The class given is ADME. Summed up: as §2
For data set [8], the system named is Plasma. The data set is described as follows: Half life in Sprague-Dawley rat plasma at 1 uM by LC-MS/MS analysis. Type of data set: ADME, cell-free. Summed up:
as §1

Data set [9] has as its system Liver microsome. The data set is described as follows: Half life in Sprague-Dawley rat liver microsomes at 1 uM by reversed phase LC/MS analysis. Type of data set: ADME. Summed up:
as §2

In data set [10] the test system is Liver microsome. The data set is described as follows: Drug metabolism in Sprague-Dawley rat liver microsomes assessed as metabolic rate at 1 uM by reversed phase LC/MS analysis. The class given is ADME. Summed up: as §2

Chain of Botulinum neurotoxin type A (P0DPI0 2-448 limits assumed): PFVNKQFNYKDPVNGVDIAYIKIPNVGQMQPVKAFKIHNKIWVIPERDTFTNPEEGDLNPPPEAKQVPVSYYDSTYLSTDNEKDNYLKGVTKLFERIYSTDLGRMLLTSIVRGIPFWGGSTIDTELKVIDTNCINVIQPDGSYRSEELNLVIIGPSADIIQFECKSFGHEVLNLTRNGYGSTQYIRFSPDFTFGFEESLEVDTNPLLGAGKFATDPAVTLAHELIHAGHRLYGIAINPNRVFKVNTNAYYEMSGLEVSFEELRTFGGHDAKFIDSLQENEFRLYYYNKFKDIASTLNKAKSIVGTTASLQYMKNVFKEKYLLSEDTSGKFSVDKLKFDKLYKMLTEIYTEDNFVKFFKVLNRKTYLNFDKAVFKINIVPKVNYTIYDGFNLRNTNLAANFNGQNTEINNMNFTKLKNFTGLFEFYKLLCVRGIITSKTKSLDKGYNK

On to `Cc1cccc(NC(c2ccc(C)s2)c2ccc3ccc(C)nc3c2O)n1` (stereo not drawn), for which the IC50 in data set [1] is greater than 100 µM. The compound `Cc1ccc(C(Nc2ccccn2)c2ccc3cccnc3c2O)cc1` (stereo not drawn) had an IC50 in data set [1] of 2.5 µM.

In turn, `CCCC(=O)NC(c1ccccc1Cl)c1ccc2cccnc2c1O` (stereo not drawn) showed an IC50 in data set [1] greater than 100 µM. `COc1cccc(C(NC(C)=O)c2ccc3cccnc3c2O)c1` (stereo not drawn) showed an IC50 in [1] greater than 100 µM. The compound `CC(C)Oc1c(C(Nc2ccccn2)c2ccccc2)ccc2cccnc12` (stereo not drawn) had an IC50 in data set [1] greater than 100 µM. `CC(C)C(=O)NC(c1ccccc1Cl)c1ccc2cccnc2c1O` (stereo not drawn) registered an IC50 in [1] greater than 100 µM.

Turning to `O=C(NC(c1ccccc1Cl)c1ccc2cccnc2c1O)c1ccccc1` (stereo not drawn), the IC50 in [1] stood at 0.8 µM. For the compound `Cc1ccccc1C(Nc1ccccn1)c1ccc2cccnc2c1O` (stereo not drawn), it took 3.6 µM to reach half-maximal inhibition in [1] (IC50). For the compound `Cc1ccc2ccc(C(Nc3ccccn3)c3ccccc3C)c(O)c2n1` (stereo not drawn), the IC50 in [1] amounted to 1.6 µM. Still for that read-out and setting: the result for `Cc1cccc(NC(c2ccccc2[N+](=O)[O-])c2ccc3ccc(C)nc3c2O)n1` (stereo not drawn) reads 10.7 µM; that for `Cc1ccnc(NC(c2ccccc2[N+](=O)[O-])c2ccc3ccc(C)nc3c2O)c1` (stereo not drawn), 0.9 µM; that for `Cc1ccnc(NC(c2ccccn2)c2ccc3cccnc3c2O)c1` (stereo not drawn), 13.4 µM.

`Cc1ccnc(NC(c2ccccn2)c2ccc3ccc(C)nc3c2O)c1` (stereo not drawn): in data set [1], inhibition was half-maximal at 2.1 µM (IC50). Against the preceding compound, the IC50 is about 6.4-fold lower.

In data set [1], `Cc1ccnc(NC(c2cccc([N+](=O)[O-])c2)c2ccc3cccnc3c2O)c1` (stereo not drawn) gave an IC50 of 4.6 µM. This IC50 lies about 2.2-fold higher than the previous one.

For `Cc1ccnc(NC(c2cccc([N+](=O)[O-])c2)c2ccc3ccc(C)nc3c2O)c1` (stereo not drawn), half-maximal inhibition in data set [1] (IC50) was put at 1.1 µM. Take `Cc1ccc2ccc(C(Nc3ccccn3)c3cccc(OCc4ccccc4)c3)c(O)c2n1` (stereo not drawn): 1.4 µM corresponded to half-maximal inhibition in data set [1] (IC50). In [1], `Cc1cccc(NC(c2cccc(OCc3ccccc3)c2)c2ccc3ccc(C)nc3c2O)n1` (stereo not drawn) came in with an IC50 of 3.5 µM. Regarding `COc1cccc(C(Nc2cc(C)ccn2)c2ccc3ccc(C)nc3c2O)c1` (stereo not drawn), in [1], the IC50 was found to be 2 µM. Compound `Cc1ccnc(NC(c2ccc(Cl)c(Cl)c2)c2ccc3cccnc3c2O)c1` (stereo not drawn) showed an IC50 in [1] of 1.5 µM. The compound `Cc1ccnc(NC(c2ccc(Cl)c(Cl)c2)c2ccc3ccc(C)nc3c2O)c1` (stereo not drawn) had an IC50 in data set [1] of 1.2 µM. For the compound `COc1ccc(C(Nc2ccccn2)c2ccc3cccnc3c2O)cc1OC` (stereo not drawn), the IC50 in [1] was 6.2 µM. The same measure, in the same setting: the result for `COc1ccc(C(Nc2ccccn2)c2ccc3ccc(C)nc3c2O)cc1OC` (stereo not drawn) reads 3 µM; that for `Oc1c(C(Nc2ccccn2)c2ccc(F)cc2)ccc2cccnc12` (stereo not drawn), 7.1 µM; that for `Cc1ccc2ccc(C(Nc3ccccn3)c3ccc(F)cc3)c(O)c2n1` (stereo not drawn), 2.8 µM. In the case of `Cc1ccc(C(Nc2ccccn2)c2ccc3ccc(C)nc3c2O)cc1` (stereo not drawn), in [1], the IC50 is 2.1 µM. Same read-out and setting: in the case of `CC(=O)NC(c1ccc(C)cc1)c1ccc2cccnc2c1O` (stereo not drawn) it was greater than 100 µM.

Consider `CC(=O)NC(c1ccc(N(C)C)cc1)c1ccc2cccnc2c1O` (stereo not drawn), for which the IC50 in data set [1] was greater than 100 µM. With `CN(C)c1ccc(C(NC(=O)Cc2ccccc2)c2ccc3cccnc3c2O)cc1` (stereo not drawn), half-maximal inhibition in [1] (IC50) was put at 7.1 µM. Compound `Cc1ccnc(NC(c2ccc(N(C)C)cc2)c2ccc3cccnc3c2O)c1` (stereo not drawn) showed an IC50 in data set [1] of 3.5 µM. For the compound `Cc1ccnc(NC(c2ccc(N(C)C)cc2)c2ccc3ccc(C)nc3c2O)c1` (stereo not drawn), inhibition in data set [1] was half-maximal at 2.5 µM (IC50). For the compound `Cc1cccc(NC(c2ccc(N(C)C)cc2)c2ccc3ccc(C)nc3c2O)n1` (stereo not drawn), the IC50 in [1] was 4.5 µM. Against the preceding compound, the IC50 is about 1.8-fold higher.

For the compound `COc1ccc(C(Nc2ccccn2)c2ccc3cccnc3c2O)cc1` (stereo not drawn), the t1/2 in the data set with Plasma [2] was 6.1 h; in the data set with Liver microsome [6], 22.7 min; in the data set on Plasma [8] it was 5 h; in the data set on Liver microsome [9] it was 11.3 min. For the same compound, the solubility (thermodynamic) at 24 h in data set [3] is 102 µM (≈ 36.5 µg/mL). The Stability is listed as 42.2% in the data set with Plasma [4] and 53.4% in the data set on Plasma [5]. In addition, in data set [1], the IC50 is 5.6 µM. The Drug metabolism in the data set with Liver microsome [7] worked out at 0.242 µM/min/mg; with Liver microsome [10] it was 0.487 µM/min/mg. As for `COc1ccc(C(Nc2ccccn2)c2ccc3ccc(C)nc3c2O)cc1` (stereo not drawn), the t1/2 with Plasma [2] was 10.7 h; with Liver microsome [6] it was 17 min; with Plasma [8] it was 5 h; in the data set on Liver microsome [9], 8.8 min. For the same compound, the solubility (thermodynamic) at 24 h in data set [3] stood at 76.7 µM (≈ 28.5 µg/mL). In addition, the values for the Stability in the data set on Plasma [4] and in the data set on Plasma [5] were 86.6% and 66.2%, respectively. The IC50 in [1] was 1.9 µM. In addition, the figures for the Drug metabolism in the data set on Liver microsome [7] and in the data set with Liver microsome [10] were 0.324 µM/min/mg and 0.627 µM/min/mg, respectively. `Cc1ccc2ccc(C(Nc3ccccn3)c3ccc(C)s3)c(O)c2n1` (stereo not drawn) yielded an IC50 in [1] of 2 µM. With `Oc1c(C(Nc2ccccc2Cl)c2ccccn2)ccc2cccnc12` (stereo not drawn), the half-maximal inhibitory concentration (IC50) in data set [1] was found to be 5.6 µM. As for `Oc1c(C(Nc2ccccc2Cl)c2cccnc2)ccc2cccnc12` (stereo not drawn), 1.9 µM corresponded to half-maximal inhibition in data set [1] (IC50). Against the preceding compound, the IC50 is about 2.9-fold lower. Same read-out and setting: in the case of `CCOC(=O)c1ccc(NC(c2ccccn2)c2ccc3cccnc3c2O)cc1` (stereo not drawn) it was 5.1 µM; in that of `CCOC(=O)c1ccc(NC(c2cccnc2)c2ccc3cccnc3c2O)cc1` (stereo not drawn), 2.9 µM. Same read-out and setting: the result for `COC(=O)c1cccc(NC(c2ccccn2)c2ccc3cccnc3c2O)c1` (stereo not drawn) reads 7.8 µM. In the case of `COC(=O)c1cccc(NC(c2cccnc2)c2ccc3cccnc3c2O)c1` (stereo not drawn), the midpoint of inhibition in [1], the IC50, lay at 4.2 µM. For `CCCOC(=O)c1ccc(NC(c2ccccn2)c2ccc3cccnc3c2O)cc1` (stereo not drawn), in data set [1], the IC50 came out at 5.6 µM. Turning to `CCCOC(=O)c1ccc(NC(c2cccnc2)c2ccc3cccnc3c2O)cc1` (stereo not drawn), in data set [1], the IC50 came out at 3 µM. Take `COc1ccc(C)cc1NC(c1ccccn1)c1ccc2cccnc2c1O` (stereo not drawn): the IC50 in data set [1] amounted to 5.1 µM. Take `COc1ccc(C)cc1NC(c1cccnc1)c1ccc2cccnc2c1O` (stereo not drawn): the IC50 in data set [1] was found to be 4.4 µM. On to `Cc1cc(Cl)ccc1NC(c1ccccn1)c1ccc2cccnc2c1O` (stereo not drawn), for which, in data set [1], the IC50 came to 5.2 µM. Turning to `Cc1cc(Cl)ccc1NC(c1cccnc1)c1ccc2cccnc2c1O` (stereo not drawn), in [1], 2.3 µM corresponded to half-maximal inhibition (IC50). This IC50 lies about 2.3-fold lower than the previous one. For the compound `Cc1cccc(NC(c2ccccn2)c2ccc3cccnc3c2O)c1` (stereo not drawn), in data set [1], 16.7 µM corresponded to half-maximal inhibition (IC50). On to `Cc1cccc(NC(c2cccnc2)c2ccc3cccnc3c2O)c1` (stereo not drawn), for which the IC50 in data set [1] was found to be 6.7 µM.

With `Oc1c(CNc2ccccn2)ccc2cccnc12`, the t1/2 was 14.2 h in the data set with Plasma [2], 27.1 min in the data set on Liver microsome [6], 12.9 h with Plasma [8] and 36.8 min in the data set on Liver microsome [9]. For the same compound, in data set [3], the solubility (thermodynamic) at 24 h amounted to 1140 µM (≈ 287 µg/mL). In addition, the Stability is on record as 76.3% in the data set on Plasma [4] and 96.1% in the data set with Plasma [5]. The IC50 in [1] turned out to be 26.7 µM. Besides, the Drug metabolism worked out at 0.203 µM/min/mg with Liver microsome [7] and 0.149 µM/min/mg in the data set with Liver microsome [10]. For the compound `Cc1ccc2c(Cl)cc(I)c(O)c2n1`, in data set [1], the IC50 came to 14.1 µM. Compound `CCC(=O)NC(c1ccc(OC)c(OC)c1)c1ccc2cccnc2c1O` (stereo not drawn) displayed an IC50 in data set [1] greater than 100 µM. `COc1cccc(C(Nc2cc(C)ccn2)c2ccc3cccnc3c2O)c1` (stereo not drawn) returned an IC50 in [1] of 3.3 µM. On to `CCC(=O)NC(c1ccc(N(C)C)cc1)c1ccc2cccnc2c1O` (stereo not drawn), for which the IC50 in [1] is greater than 100 µM. In [1], `CCC(=O)NC(c1ccccc1Cl)c1ccc2cccnc2c1O` (stereo not drawn) had an IC50 greater than 100 µM. In [1], `Cc1ccc2cccc(O)c2n1` [8-HYDROXY QUINALDINE] yielded an IC50 greater than 30 µM.

As to `Oc1cccc2cccnc12` [OXYQUINOLINE], in [1], the IC50 was greater than 30 µM.
